# Data as given in ChEMBL document CHEMBL3352352, “Structure-Based Drug Design of Novel, Potent, and Selective Azabenzimidazoles (ABI) as ATR Inhibitors” (ACS Med Chem Lett, 2015).
# Active and inactive are the calls of the source. The calls are words filed in the database; no cut-off is given here.
# What was measured:
# [1] = Solubility of the compound in PBS buffer at pH 7 by shake flask equilibrium solubility assay
# [2] = Intrinsic clearance in rat liver microsomes; assay type: ADME; details: read-out: CLH
# Method in brief: (§1)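 Liver microsomes from mouse, rat or human; intrinsic clearance scaled to hepatic blood flow.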
# [3] = Apparent permeability from apical to basolateral side in human Caco2 cells at 10 uM and pH 7.4; details: Caco-2, pH 7.4
# [4] = Oral bioavailability in Sprague-Dawley rat at 5 mg/kg; assay type: ADME, organism-based; details: in vivo
# [5] = biological target: T1, Serine/threonine-protein kinase Chk1 (Homo sapiens, UniProt O14757); experiment: Inhibition of full-length Chk1 in HeLa S3 cells assessed as phosphorylation at Ser345 after 4 hrs; assay type: cell-based
# T1 sequence (O14757 whole entry): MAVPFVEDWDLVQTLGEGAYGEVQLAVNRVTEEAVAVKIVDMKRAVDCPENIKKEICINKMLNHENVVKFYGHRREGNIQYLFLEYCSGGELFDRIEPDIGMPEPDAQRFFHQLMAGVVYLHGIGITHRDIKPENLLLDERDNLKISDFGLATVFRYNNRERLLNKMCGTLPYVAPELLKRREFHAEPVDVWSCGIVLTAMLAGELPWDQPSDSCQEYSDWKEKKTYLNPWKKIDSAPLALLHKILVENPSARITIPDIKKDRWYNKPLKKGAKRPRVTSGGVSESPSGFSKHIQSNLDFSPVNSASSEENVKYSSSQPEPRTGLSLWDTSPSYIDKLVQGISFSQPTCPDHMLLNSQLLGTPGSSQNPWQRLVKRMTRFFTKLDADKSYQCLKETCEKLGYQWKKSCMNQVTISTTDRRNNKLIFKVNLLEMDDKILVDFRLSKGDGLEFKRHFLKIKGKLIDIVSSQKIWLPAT
# Method in brief: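 HeLa S3 cells exposed to 1 µM gemcitabine together with test compound for 4 hr; read-out is Ser345-phosphorylated Chk1.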
# [6] = Apparent permeability from basolateral to apical side in human Caco2 cells at 10 uM and pH 7.4; details: Caco-2, pH 7.4
# [7] = Clearance in Sprague-Dawley rat at 2.5 mg/kg, iv and 5 mg/kg, po; assay type: ADME, organism-based; details: in vivo
# [8] = biological target: T2, Phosphatidylinositol 4,5-bisphosphate 3-kinase catalytic subunit alpha isoform (Homo sapiens, UniProt P42336); experiment: Inhibition of PI3Kalpha (unknown origin)
# T2 sequence (P42336 whole entry, canonical isoform): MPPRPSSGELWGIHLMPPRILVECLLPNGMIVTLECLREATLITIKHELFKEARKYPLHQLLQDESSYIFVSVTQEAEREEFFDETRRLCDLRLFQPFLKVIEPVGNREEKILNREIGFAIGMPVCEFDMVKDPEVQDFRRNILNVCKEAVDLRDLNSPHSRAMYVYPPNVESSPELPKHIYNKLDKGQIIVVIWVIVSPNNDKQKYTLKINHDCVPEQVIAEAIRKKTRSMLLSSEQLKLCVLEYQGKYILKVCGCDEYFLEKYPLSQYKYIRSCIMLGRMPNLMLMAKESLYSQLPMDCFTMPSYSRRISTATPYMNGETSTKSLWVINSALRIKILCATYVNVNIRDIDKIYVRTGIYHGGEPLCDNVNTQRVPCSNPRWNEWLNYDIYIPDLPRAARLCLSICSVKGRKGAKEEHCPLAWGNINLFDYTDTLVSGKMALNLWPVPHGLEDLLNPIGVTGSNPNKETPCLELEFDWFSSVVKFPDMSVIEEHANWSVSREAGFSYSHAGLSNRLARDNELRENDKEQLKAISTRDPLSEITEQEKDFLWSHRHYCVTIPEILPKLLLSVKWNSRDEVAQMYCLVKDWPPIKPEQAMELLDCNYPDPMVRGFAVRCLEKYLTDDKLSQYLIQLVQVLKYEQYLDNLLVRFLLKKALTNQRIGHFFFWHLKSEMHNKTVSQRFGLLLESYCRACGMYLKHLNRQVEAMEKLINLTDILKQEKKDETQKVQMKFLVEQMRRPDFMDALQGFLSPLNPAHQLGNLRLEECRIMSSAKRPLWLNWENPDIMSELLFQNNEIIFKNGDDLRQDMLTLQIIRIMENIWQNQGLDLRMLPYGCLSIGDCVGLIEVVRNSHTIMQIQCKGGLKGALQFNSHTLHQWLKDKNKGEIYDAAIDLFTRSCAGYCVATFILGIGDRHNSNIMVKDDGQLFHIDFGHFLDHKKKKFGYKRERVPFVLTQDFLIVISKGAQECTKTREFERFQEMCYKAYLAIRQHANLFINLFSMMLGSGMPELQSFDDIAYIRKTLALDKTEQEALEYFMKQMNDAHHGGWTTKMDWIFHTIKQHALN
# [9] = Intrinsic clearance in human liver microsomes; assay type: ADME; details: read-out: CLH; method in brief: as §1
# [10] = biological target: Serine/threonine-protein kinase ATR (Homo sapiens, UniProt Q13535); experiment: Inhibition of human ATR using ATP substrate measured after 3 hrs
# Sequence of Serine/threonine-protein kinase ATR (Q13535 whole entry): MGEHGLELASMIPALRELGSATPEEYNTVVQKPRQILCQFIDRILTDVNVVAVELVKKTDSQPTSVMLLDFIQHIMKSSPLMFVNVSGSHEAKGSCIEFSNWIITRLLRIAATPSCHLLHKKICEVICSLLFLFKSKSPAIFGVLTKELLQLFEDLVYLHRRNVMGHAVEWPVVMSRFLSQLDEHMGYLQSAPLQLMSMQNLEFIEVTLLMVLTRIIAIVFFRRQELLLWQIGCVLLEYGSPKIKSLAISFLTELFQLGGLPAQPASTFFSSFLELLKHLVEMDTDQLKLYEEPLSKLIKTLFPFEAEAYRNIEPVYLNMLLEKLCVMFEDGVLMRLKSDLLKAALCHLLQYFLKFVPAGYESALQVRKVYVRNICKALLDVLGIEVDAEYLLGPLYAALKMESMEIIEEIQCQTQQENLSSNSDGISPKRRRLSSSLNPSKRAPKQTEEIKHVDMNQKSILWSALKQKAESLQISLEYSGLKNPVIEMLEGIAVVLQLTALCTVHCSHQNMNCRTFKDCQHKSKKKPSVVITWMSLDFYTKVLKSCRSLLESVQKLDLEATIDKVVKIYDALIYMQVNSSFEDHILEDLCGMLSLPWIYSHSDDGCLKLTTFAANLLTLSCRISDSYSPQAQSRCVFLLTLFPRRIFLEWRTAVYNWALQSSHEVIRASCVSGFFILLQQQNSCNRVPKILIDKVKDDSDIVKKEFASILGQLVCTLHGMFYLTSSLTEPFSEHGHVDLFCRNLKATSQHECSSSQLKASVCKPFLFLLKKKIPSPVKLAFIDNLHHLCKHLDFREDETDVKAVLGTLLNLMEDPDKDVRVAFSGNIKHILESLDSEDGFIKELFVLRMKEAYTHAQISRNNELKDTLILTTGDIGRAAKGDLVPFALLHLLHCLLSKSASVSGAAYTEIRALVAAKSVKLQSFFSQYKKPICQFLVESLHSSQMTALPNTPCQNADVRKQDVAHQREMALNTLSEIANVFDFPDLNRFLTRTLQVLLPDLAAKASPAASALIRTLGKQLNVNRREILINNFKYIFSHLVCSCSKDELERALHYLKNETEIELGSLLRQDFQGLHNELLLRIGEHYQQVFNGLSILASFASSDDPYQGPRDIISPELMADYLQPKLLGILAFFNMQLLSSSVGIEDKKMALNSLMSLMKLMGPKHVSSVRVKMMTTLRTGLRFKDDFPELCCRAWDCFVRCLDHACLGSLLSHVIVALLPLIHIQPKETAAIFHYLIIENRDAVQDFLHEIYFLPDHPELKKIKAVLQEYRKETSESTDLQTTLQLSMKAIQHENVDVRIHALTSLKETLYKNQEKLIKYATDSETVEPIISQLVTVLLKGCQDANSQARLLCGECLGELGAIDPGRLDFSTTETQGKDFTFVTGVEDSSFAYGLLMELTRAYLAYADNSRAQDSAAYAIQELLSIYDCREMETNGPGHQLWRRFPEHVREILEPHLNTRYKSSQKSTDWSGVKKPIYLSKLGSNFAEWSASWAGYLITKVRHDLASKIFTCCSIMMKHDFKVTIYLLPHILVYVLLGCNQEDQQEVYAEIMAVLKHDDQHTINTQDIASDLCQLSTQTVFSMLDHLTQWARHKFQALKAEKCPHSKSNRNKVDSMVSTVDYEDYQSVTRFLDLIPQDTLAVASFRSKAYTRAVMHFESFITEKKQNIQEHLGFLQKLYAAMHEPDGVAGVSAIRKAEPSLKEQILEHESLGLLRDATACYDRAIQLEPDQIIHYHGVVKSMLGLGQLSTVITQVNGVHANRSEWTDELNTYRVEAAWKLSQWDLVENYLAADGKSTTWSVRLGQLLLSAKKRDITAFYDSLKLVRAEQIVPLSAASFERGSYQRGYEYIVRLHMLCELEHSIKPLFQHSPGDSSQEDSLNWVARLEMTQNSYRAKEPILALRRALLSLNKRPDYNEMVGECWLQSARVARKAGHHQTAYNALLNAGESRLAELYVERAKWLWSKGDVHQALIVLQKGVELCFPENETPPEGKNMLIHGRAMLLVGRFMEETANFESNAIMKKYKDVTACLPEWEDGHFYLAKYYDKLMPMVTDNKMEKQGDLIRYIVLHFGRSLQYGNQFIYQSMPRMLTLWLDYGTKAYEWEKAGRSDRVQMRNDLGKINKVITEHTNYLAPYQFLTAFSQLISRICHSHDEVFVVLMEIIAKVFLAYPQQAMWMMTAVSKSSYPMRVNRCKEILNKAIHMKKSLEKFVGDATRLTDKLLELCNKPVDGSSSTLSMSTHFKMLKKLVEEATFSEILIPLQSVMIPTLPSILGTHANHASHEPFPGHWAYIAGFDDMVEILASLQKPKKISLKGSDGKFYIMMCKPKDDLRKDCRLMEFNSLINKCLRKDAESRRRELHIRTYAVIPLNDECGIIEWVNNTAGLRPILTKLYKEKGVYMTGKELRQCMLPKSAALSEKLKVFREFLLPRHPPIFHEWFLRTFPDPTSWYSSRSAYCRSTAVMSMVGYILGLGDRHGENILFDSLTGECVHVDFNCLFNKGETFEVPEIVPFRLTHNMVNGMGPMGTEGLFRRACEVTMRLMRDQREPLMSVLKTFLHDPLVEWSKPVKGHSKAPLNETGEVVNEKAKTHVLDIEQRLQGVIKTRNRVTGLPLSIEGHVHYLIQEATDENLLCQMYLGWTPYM
# [11] = Intrinsic clearance in mouse liver microsomes; assay type: ADME; details: read-out: CLH; method in brief: as §1
# [12] = Volume of distribution at steady state in Sprague-Dawley rat at 2.5 mg/kg, iv and 5 mg/kg, po; assay type: ADME, organism-based; details: in vivo, read-out: Vdss
# [13] = biological target: Serine/threonine-protein kinase mTOR (Homo sapiens, UniProt P42345); experiment: Inhibition of mTOR (unknown origin)
# Cytochrome P450 1A2 [14] = biological target: T3, Cytochrome P450 1A2 (Homo sapiens, UniProt P05177); experiment: Inhibition of CYP1A2 (unknown origin); assay type: ADME
# T3 sequence (P05177 whole entry): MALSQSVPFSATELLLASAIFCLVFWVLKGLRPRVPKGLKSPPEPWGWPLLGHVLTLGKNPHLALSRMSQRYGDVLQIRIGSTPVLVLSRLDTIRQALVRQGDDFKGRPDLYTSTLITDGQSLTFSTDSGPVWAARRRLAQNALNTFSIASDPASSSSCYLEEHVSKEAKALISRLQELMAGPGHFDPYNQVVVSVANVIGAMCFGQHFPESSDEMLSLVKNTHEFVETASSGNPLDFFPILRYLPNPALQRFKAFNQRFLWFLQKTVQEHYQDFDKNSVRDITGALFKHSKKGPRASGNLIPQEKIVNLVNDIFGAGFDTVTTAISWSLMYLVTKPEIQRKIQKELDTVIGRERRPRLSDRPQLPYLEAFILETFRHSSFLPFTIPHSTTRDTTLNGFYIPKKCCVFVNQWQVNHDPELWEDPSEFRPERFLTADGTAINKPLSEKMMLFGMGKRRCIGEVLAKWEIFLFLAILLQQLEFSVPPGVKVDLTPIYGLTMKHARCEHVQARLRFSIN
# [15] = biological target: Phosphatidylinositol 4,5-bisphosphate 3-kinase catalytic subunit beta isoform (Homo sapiens) (UniProt P42338); experiment: Inhibition of PI3Kbeta (unknown origin) at <8 uM
# Cytochrome P450 2D6 [16] = biological target: T4, Cytochrome P450 2D6 (Homo sapiens, UniProt P10635); experiment: Inhibition of CYP2D6 (unknown origin); assay type: ADME
# T4 sequence (P10635 whole entry): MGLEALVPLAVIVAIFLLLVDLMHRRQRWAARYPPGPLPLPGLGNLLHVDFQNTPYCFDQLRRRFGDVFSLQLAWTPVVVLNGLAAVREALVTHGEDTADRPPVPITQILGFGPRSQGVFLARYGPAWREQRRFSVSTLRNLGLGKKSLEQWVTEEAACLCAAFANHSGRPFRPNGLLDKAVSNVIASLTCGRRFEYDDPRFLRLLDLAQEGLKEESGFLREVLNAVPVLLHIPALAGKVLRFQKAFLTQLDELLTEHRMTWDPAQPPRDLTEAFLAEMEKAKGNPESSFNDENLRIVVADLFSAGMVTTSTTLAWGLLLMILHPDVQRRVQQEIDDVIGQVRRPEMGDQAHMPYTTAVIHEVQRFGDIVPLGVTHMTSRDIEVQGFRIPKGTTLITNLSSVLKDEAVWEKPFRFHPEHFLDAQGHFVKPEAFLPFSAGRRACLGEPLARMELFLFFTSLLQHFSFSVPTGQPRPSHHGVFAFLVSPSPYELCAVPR
# Cytochrome P450 3A4 = Cytochrome P450 3A4 (Homo sapiens, UniProt P08684); experiment: Inhibition of CYP3A4 (unknown origin); assay type: ADME
# Cytochrome P450 2D6 [17] = biological target: T4, Cytochrome P450 2D6; experiment: Time dependent inhibition of CYP2D6 in human liver microsomes; assay type: ADME; details: TDE = time-dependent effect
# Cytochrome P450 1A2 [18] = biological target: T3, Cytochrome P450 1A2; experiment: Time dependent inhibition of CYP1A2 in human liver microsomes; assay type: ADME; details: TDE = time-dependent effect
# Cytochrome P450 2C9 [19] = biological target: T5, Cytochrome P450 2C9 (Homo sapiens, UniProt P11712); experiment: Inhibition of CYP2C9 (unknown origin); assay type: ADME
# T5 sequence (P11712 whole entry): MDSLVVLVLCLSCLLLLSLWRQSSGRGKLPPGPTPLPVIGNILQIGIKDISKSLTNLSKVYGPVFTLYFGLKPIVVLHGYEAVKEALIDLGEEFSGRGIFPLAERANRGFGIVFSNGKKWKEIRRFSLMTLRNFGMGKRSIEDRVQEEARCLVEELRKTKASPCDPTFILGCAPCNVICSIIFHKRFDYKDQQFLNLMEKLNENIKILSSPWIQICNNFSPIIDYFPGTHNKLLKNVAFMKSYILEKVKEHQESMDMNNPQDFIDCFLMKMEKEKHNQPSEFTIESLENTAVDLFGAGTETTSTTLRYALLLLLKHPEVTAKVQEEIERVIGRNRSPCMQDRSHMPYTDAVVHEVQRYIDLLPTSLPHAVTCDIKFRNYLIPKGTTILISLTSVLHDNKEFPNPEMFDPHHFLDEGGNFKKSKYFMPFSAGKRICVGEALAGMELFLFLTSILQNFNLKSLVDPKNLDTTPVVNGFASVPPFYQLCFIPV
# Cytochrome P450 2C9 [20] = biological target: T5, Cytochrome P450 2C9; experiment: Time dependent inhibition of CYP2C9 in human liver microsomes; assay type: ADME; details: TDE = time-dependent effect
# [21] = biological target: Phosphatidylinositol 4,5-bisphosphate 3-kinase catalytic subunit gamma isoform (Homo sapiens) (UniProt P48736); experiment: Inhibition of PI3Kgamma (unknown origin) at <8 uM
# [22] = biological target: T6, Serine-protein kinase ATM (Homo sapiens, UniProt Q13315); experiment: Inhibition of ATM (unknown origin) at 2 uM
# [23] = biological target: T7, Phosphatidylinositol 4,5-bisphosphate 3-kinase catalytic subunit delta isoform (Homo sapiens) (UniProt O00329); experiment: Inhibition of PI3Kdelta (unknown origin) at <8 uM
# T7 sequence (whole entry): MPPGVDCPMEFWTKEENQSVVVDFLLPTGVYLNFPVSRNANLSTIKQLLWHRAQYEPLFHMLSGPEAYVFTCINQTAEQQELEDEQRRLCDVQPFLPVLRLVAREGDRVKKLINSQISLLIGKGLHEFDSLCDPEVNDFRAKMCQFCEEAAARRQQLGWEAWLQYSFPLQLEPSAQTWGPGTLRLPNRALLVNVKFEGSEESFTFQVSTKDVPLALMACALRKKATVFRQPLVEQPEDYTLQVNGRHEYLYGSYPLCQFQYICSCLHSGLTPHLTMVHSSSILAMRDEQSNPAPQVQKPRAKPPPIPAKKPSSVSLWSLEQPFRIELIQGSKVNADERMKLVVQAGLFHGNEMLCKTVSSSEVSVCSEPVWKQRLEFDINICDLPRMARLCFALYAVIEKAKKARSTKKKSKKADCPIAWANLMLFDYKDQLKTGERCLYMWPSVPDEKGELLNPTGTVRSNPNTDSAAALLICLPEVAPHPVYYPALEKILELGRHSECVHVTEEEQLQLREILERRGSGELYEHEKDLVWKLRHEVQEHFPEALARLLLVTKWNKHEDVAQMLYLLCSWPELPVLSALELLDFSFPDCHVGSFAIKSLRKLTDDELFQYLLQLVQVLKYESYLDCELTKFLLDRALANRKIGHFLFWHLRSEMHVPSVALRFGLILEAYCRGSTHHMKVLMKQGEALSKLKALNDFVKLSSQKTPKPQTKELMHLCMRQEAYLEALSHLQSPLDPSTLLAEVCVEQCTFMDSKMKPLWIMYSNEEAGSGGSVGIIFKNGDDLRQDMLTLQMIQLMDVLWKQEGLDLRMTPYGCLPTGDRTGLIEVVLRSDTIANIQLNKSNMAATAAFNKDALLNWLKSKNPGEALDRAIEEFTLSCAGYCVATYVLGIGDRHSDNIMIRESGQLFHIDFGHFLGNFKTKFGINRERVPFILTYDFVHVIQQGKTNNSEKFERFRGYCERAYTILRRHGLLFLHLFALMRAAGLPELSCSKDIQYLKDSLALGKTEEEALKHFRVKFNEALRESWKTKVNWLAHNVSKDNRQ
# [24] = biological target: T2, Phosphatidylinositol 4,5-bisphosphate 3-kinase catalytic subunit alpha isoform; experiment: Inhibition of PI3Kalpha (unknown origin) at <8 uM
# [25] = biological target: T8, DNA-dependent protein kinase catalytic subunit (Homo sapiens, UniProt P78527); experiment: Inhibition of DNAPK (unknown origin) at 10 uM
# [26] = Half life in Sprague-Dawley rat at 2.5 mg/kg, iv and 2.5 mg/kg, po; details: in vivo
# [27] = biological target: T6, Serine-protein kinase ATM; experiment: Inhibition of ATM (unknown origin)
# [28] = biological target: Voltage-gated inwardly rectifying potassium channel KCNH2 (Homo sapiens, UniProt Q12809); experiment: Inhibition of human ERG channel by dofetilide binding assay
# [29] = Growth inhibition of human HT144 cells after 72 hrs by Cell Titer Glow assay; assay type: functional, cell-based; details: HT-144, 72 h
# Method in brief: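 Cell Titer Glo viability read-out after 72 hr continuous compound exposure.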
# [30] = biological target: T8, DNA-dependent protein kinase catalytic subunit; experiment: Inhibition of DNAPK (unknown origin)
structure (smiles),measurement,setting,value
CS(=O)(=O)Cn1cnc2c(N3CCOCC3)nc(-c3cccc4[nH]ccc34)cc21,solubility thermodynamic,[1],193 µM
same,CLint scaled,[2],30 mL/min/kg
same,Papp A→B at 10 µM,[3],14 ×10⁻⁶ cm/s
same,bioavailability,[4],96%
same,EC50,[5],3300 nM
same,Papp B→A at 10 µM,[6],58 ×10⁻⁶ cm/s
same,clearance,[7],14 mL/min/kg
same,IC50,[8],> 10000 nM
same,CLint scaled,[9],6 mL/min/kg
same,IC50,[10],5 nM
same,CLint scaled,[11],31 mL/min/kg
C[C@@H]1COCCN1c1nc(-c2cnc(N)nc2)cc2c1ncn2CS(C)(=O)=O,IC50,[10],6 nM
C[C@@H]1COCCN1c1nc(-c2c(F)ncc3[nH]ccc23)cc2c1ncn2C,solubility thermodynamic,[1],> 2300 µM
same,Papp A→B at 10 µM,[3],38 ×10⁻⁶ cm/s
same,bioavailability,[4],66%
same,IC50,[5],96 nM
same,Vd,[12],1.2 L/kg
same,Papp B→A at 10 µM,[6],38 ×10⁻⁶ cm/s
same,clearance,[7],20 mL/min/kg
same,IC50,[10],0.1 nM
C[C@@H]1COCCN1c1nc(-c2cncc3[nH]ccc23)cc2c1ncn2C,bioavailability,[4],18%
same,IC50,[5],84 nM
same,Vd,[12],2.3 L/kg
same,IC50,[13],7500 nM
same,clearance,[7],49 mL/min/kg
C[C@@H]1COCCN1c1nc(-c2cccc3[nH]ccc23)cc2c1ncn2CS(C)(=O)=O,EC50,[5],570 nM
same,IC50,[10],1 nM
C[C@@H]1COCCN1c1nc(-c2cncc3[nH]ccc23)cc2c1ncn2[C@@H](C)S(C)(=O)=O,IC50,Cytochrome P450 1A2 [14],> 40000 nM
same,inhibition,[15],inactive
same,IC50,Cytochrome P450 2D6 [16],> 40000 nM
same,solubility thermodynamic,[1],> 770 µM
same,Papp A→B at 10 µM,[3],2 ×10⁻⁶ cm/s
same,IC50,[5],80 nM
same,IC50,[13],> 4600 nM
same,Papp B→A at 10 µM,[6],37 ×10⁻⁶ cm/s
same,clearance,[7],114 mL/min/kg
same,IC50,Cytochrome P450 3A4,> 40000 nM
same,inhibition (INH),Cytochrome P450 2D6 [17],tde
same,inhibition (INH),Cytochrome P450 1A2 [18],tde
same,IC50,Cytochrome P450 2C9 [19],> 40000 nM
same,inhibition (INH),Cytochrome P450 2C9 [20],tde
same,IC50,[10],0.2 nM
same,inhibition,[21],inactive
same,inhibition,[22],inactive
same,inhibition,[23],inactive
same,inhibition,[24],inactive
same,inhibition,[25],inactive
c1cc(-c2cc3nccn3c(N3CCOCC3)n2)c2cc[nH]c2c1,solubility thermodynamic,[1],56 µM
same,IC50,[8],> 10000 nM
same,IC50,[10],96 nM
CS(=O)(=O)Cn1cnc2c(N3C4CCC3COC4)nc(-c3cncc4[nH]ccc34)cc21,IC50,[10],34 nM
O=C(NC1CC1)c1cn2c(N3CCOCC3)nc(-c3cccc4[nH]ccc34)cc2n1,IC50,[10],39 nM
c1cc(-c2cc3c(ncn3CC3CC3)c(N3CCOCC3)n2)c2cc[nH]c2c1,IC50,[8],> 10000 nM
same,IC50,[10],26 nM
CS(=O)(=O)Cn1cnc2c(N3C4CCC3COC4)nc(-c3cnc(N)nc3)cc21,IC50,[10],190 nM
C[C@@H]1COCCN1c1nc(-c2cccc3[nH]ccc23)cc2nccn12,IC50,[8],> 10000 nM
same,IC50,[10],95 nM
C[C@@H]1COCCN1c1nc(-c2nncc3[nH]ccc23)cc2c1ncn2C,IC50,Cytochrome P450 1A2 [14],> 24000 nM
same,IC50,Cytochrome P450 2D6 [16],> 24000 nM
same,solubility thermodynamic,[1],> 2400 µM
same,half-life,[26],2 h
same,Papp A→B at 10 µM,[3],3.6 ×10⁻⁶ cm/s
same,bioavailability,[4],7.5%
same,Vd,[12],1.8 L/kg
same,IC50,[27],15000 nM
same,IC50,[13],> 13000 nM
same,Papp B→A at 10 µM,[6],38 ×10⁻⁶ cm/s
same,clearance,[7],34 mL/min/kg
same,IC50,Cytochrome P450 3A4,> 24000 nM
same,IC50,Cytochrome P450 2C9 [19],> 24000 nM
same,IC50,[10],0.5 nM
same,IC50,[28],> 30000 nM
same,IC50,[29],350 nM
same,IC50,[30],> 25000 nM
